Assay results: the array DNA melting data of Ke et al. (doi:10.1101/2024.01.08.574731)

Tests used:
[1] = folding enthalpy; higher = less favourable; fluorescence melt of hairpins on a sequencing array, two-state fit; details: sodium 0.088 M
Procedure, shortened: (§1)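 Two-state fits, bootstrapped, provided melting temperature and folding enthalpy from Cy3 fluorescence normalised to pre-quench Cy3 and to control constructs. Library hairpins with annealed Cy3 and quencher oligos were imaged on a sequenced MiSeq flow cell in 50 mM Na-HEPES pH 8.0, 25 mM NaCl, at 2.5 °C intervals up to 60 °C. Four replicates were combined with inverse-variance weighting. A 9.35 °C upward shift was applied to fitted temperatures to match UV melts.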

[2] = melting temperature; fluorescence melt of hairpins on a sequencing array, two-state fit, raised by 9.35 °C to match UV melts; details: sodium 0.088 M
Procedure, shortened: as §1

| Sequence | folding enthalpy [1] | Tm [2] |
| --- | --- | --- |
| GAGTCGGGAAACCGACCC (.(((((....))))).) | -10.8 kcal/mol | 42 °C |
| GGGGTAGGAAACTGCCTC (.((.((....)).)).) | -25.1 kcal/mol | 38 °C |
| GAATACGGAAACGTATTC (((((((....))))))) | -36.5 kcal/mol | 55.7 °C |
| GATCCCTTTGGGATC ((((((...)))))) | -40.6 kcal/mol | 63.5 °C |
| GATCACCTCGGTGATC ((((((....)))))) | -37.5 kcal/mol | 65.4 °C |
| GAACCCGAAAGGGGTTC ((((((....))).))) | -26 kcal/mol | 61.1 °C |
| GCGAGGTGTCGC ((((....)))) | -5.64 kcal/mol | 65.7 °C |
| GTGGGACGAAAGTCTCAC (((.(((....))).))) | -36 kcal/mol | 60 °C |
| GATAATGAAAATTATC ((((((....)))))) | -20.5 kcal/mol | 37.9 °C |
| GCCGCTTCGAAAGAAGGC (((..(((....)))))) | -13.2 kcal/mol | 49.7 °C |
| GTCAACGAAAGTTGGAC ((((((....))).))) | -13.2 kcal/mol | 39.7 °C |
| GATCCTATAGAGGATC ((((((....)))))) | -28.9 kcal/mol | 50.4 °C |
| GTATTGGGAAACCAACAC ((.((((....)))).)) | -15 kcal/mol | 31.4 °C |
| GAGGCCGGAAACGGCCCC (.(((((....))))).) | -6.76 kcal/mol | 51.2 °C |
| GAACCAGGAAACTGGTCC (.(((((....))))).) | -12.6 kcal/mol | 39.5 °C |
| GACAGCGAAAGCTCCGTC ((((((....)))..))) | -9.29 kcal/mol | 34.4 °C |
| GCTAAGCGAAAGCCTAGC ((((.((....)).)))) | -21.9 kcal/mol | 49.1 °C |
| GTCTTGGGAAACTAAGAC (((((.(....).))))) | -34.9 kcal/mol | 42.8 °C |
| GCAACGACGAAAGTCTGC (((..(((....)))))) | -16.6 kcal/mol | 40.5 °C |
| GAAGTCGGAAACGACTCC (.(((((....))))).) | -13.2 kcal/mol | 41.3 °C |
| GCGTGGTTACGC ((((....)))) | -21.7 kcal/mol | 54.9 °C |
| GGCCATCCGAAAGGAGCC (((..(((....)))))) | -20.1 kcal/mol | 42.8 °C |
| GCAGCACGAAAGTGTGC (((.(((....)))))) | -18.6 kcal/mol | 55.7 °C |

| Sequence | folding enthalpy [1] | Tm [2] |
| --- | --- | --- |
| GCAACAACGAAAGTTTGC (((..(((....)))))) | -25 kcal/mol | 36.1 °C |
| GCGAGGGTCGC ((((...)))) | -7.26 kcal/mol | 62 °C |
| GGAGGAACGAAAGTTTCC (((..(((....)))))) | -16.2 kcal/mol | 30.4 °C |
| GTCTCGGGAAACTGGGAC (((.(.(....).).))) | -29.3 kcal/mol | 37.2 °C |
| GATCTGTGGACAGATC ((((((....)))))) | -45.1 kcal/mol | 53.2 °C |
| GATCTTATCTAAGATC ((((((....)))))) | -41.9 kcal/mol | 45.2 °C |
| GATCCTTCTTAGGATC ((((((....)))))) | -41.8 kcal/mol | 52.8 °C |
| GATCGAACGGTCGATC ((((((....)))))) | -51.2 kcal/mol | 51.1 °C |
| GGGTTCCGAAAGGACCCC (((.(((....))).))) | -39.5 kcal/mol | 58.1 °C |
| GTACGTCGAAAGACTAC (((.(((....)))))) | -21.9 kcal/mol | 41 °C |
| GCGTTGCGAAAGCTAGGC ((.(.((....)).).)) | -19.2 kcal/mol | 48.9 °C |
| CGCGTCGGAAACGATGCG (((.(((....))).))) | -54.9 kcal/mol | 62.4 °C |
| GGGGGTGGAAACGCCTCC ((.((.(....).)).)) | -23.7 kcal/mol | 49.7 °C |
| CGGGACGGAAACGTTCCG (((.(((....))).))) | -37.8 kcal/mol | 59.4 °C |
| GCCATTGAAAAATGGC ((((((....)))))) | -39.8 kcal/mol | 58.4 °C |
| GATCTACTTTTAGATC ((((((....)))))) | -33.1 kcal/mol | 39.8 °C |
| AGGCTGAAAAGCCT (((((....))))) | -16.9 kcal/mol | 62.6 °C |
| GTGGGCTCGAAAGAGCAC (((..(((....)))))) | -26 kcal/mol | 65.5 °C |
| GTCCTGCCGAAAGGCGAC (((..(((....)))))) | -9.38 kcal/mol | 33.2 °C |
| GATCTGCAAACAGATC ((((((....)))))) | -35.9 kcal/mol | 48.5 °C |
| GGAAATGGAAACATTCCC ((.((((....)))).)) | -25.1 kcal/mol | 33.1 °C |
| GGTAGGCGAAAGCCGACC (((.(((....))).))) | -18.6 kcal/mol | 65.4 °C |
| GGCCGGGGAAACCCGGTC (.(((((....))))).) | -24.6 kcal/mol | 67.9 °C |

| Sequence | folding enthalpy [1] | Tm [2] |
| --- | --- | --- |
| GATCACGAAAGTGACATC ((((((....)))..))) | -10.1 kcal/mol | 30 °C |
| GTTGGTCGAAAGACAAAC (((.(((....))).))) | -26.5 kcal/mol | 48.5 °C |
| GATCATAGGATGATC ((((((...)))))) | -30.8 kcal/mol | 48.3 °C |
| GATCAGCGAAAGCTAATC (((.(((....))).))) | -15.7 kcal/mol | 35.9 °C |
| GCTCAAGGAAACTTGGGC ((.((((....)))).)) | -37.4 kcal/mol | 50 °C |
| GATCTCGCCGGAGATC ((((((....)))))) | -35.5 kcal/mol | 54.4 °C |
| GTCAGCCGAAAGGCGGAC (((.(((....))).))) | -33.1 kcal/mol | 68 °C |
| GTCATGCGAAAGCAGGAC (((.(((....))).))) | -32.2 kcal/mol | 67.7 °C |
| GCATACGAAAGTACCTGC ((((((....)))..))) | -13.2 kcal/mol | 26.6 °C |
| GGAGTCGAAAGACGCTCC ((((((....)))..))) | -12.6 kcal/mol | 42.3 °C |
| GTTGCTCGAAAGAGGAAC (((.(((....))).))) | -38.2 kcal/mol | 53.9 °C |
| GGTTGGGGAAACCTAGCC ((.(.((....)).).)) | -19.1 kcal/mol | 38 °C |
| GATCTACAGATAGATC ((((((....)))))) | -26.6 kcal/mol | 37.3 °C |
| GGACCGCGAAAGCGCTCC (((.(((....))).))) | -16.2 kcal/mol | 46.8 °C |
| GGTAGCGAAAGCTGTACC ((((((....)))..))) | -19.9 kcal/mol | 40.7 °C |
| CGTATCGGAAACGACACG (((.(((....))).))) | -31.2 kcal/mol | 42.6 °C |
| CGCGGACCGTCCGCG ((((((...)))))) | -29 kcal/mol | 68.9 °C |
| GCAGCGTCGAAAGACTGC (((..(((....)))))) | -14 kcal/mol | 44.4 °C |
| GTATGACGAAAGTCGTAC (((.(((....))).))) | -30.3 kcal/mol | 53.8 °C |
| GCGCTAGGAAACCAGCAC (.(((.(....).))).) | -9.67 kcal/mol | 26.8 °C |
| GGAGGGGGAAACCTCTCC ((((.((....)).)))) | -35.8 kcal/mol | 51.3 °C |
| GTGAGCGAAAGCTCCCAC ((((((....)))..))) | -8.27 kcal/mol | 36.4 °C |
| CGAACGGAAACGTCCTCG ((((((....)))..))) | -11.4 kcal/mol | 26.2 °C |

| Sequence | folding enthalpy [1] | Tm [2] |
| --- | --- | --- |
| GGCGGCGAAAGCCAAGCC ((((((....)))..))) | -25.5 kcal/mol | 63.9 °C |
| GCCTCGACGAAAGTCGGC (((..(((....)))))) | -6.95 kcal/mol | 52.1 °C |
| GATCGAACTTTCGATC ((((((....)))))) | -35.6 kcal/mol | 53.4 °C |
| GGATGTGGAAACACATCC (((((((....))))))) | -42.6 kcal/mol | 64.5 °C |
| GATCCGGATCCGGATC ((((((....)))))) | -51.4 kcal/mol | 61.3 °C |
| GGAGATGGAAACATCTTC (.(((((....))))).) | -26.2 kcal/mol | 44.6 °C |
| GTCCTTGGAAACGAGGAC (((((.(....).))))) | -40.8 kcal/mol | 50.7 °C |
| GAGACCGAAAGGTGGCTC ((((((....)))..))) | -19.2 kcal/mol | 43.4 °C |
| CGCGAACGGAAACGTGCG (((..(((....)))))) | -47.6 kcal/mol | 49.6 °C |
| GCACCCGAAAGGGGATGC ((((((....)))..))) | -19.6 kcal/mol | 50.8 °C |
| GTGGATCGAAAGATCAC (((.(((....)))))) | -13.3 kcal/mol | 48.8 °C |
| GCGCTCCGAAAGGACCGC (((.(((....))).))) | -44.6 kcal/mol | 53 °C |
| GTAACCCGAAAGGGCTAC (((.(((....))).))) | -20 kcal/mol | 45.6 °C |
| AGTCAGAAATGACT (((((....))))) | -18.9 kcal/mol | 43.3 °C |
| GATATTACGAAAGTAATC (((..(((....)))))) | -11.6 kcal/mol | 34.7 °C |
| GAGAGGGGAAACCCTCTC (((((((....))))))) | -39 kcal/mol | 63.5 °C |
| GCCAATGAAAATTGGC ((((((....)))))) | -30.7 kcal/mol | 59.9 °C |
| GCTTTGCGAAAGCGAGGC ((.(.((....)).).)) | -17.1 kcal/mol | 49.7 °C |
| GATCGGATGTCCGATC ((((((....)))))) | -38.2 kcal/mol | 56.8 °C |
| GCTCACGAAAGTGCCAGC ((((((....)))..))) | -13.1 kcal/mol | 33.5 °C |
| GATCCGCGCTCGGATC ((((((....)))))) | -37.3 kcal/mol | 57.4 °C |
| GAGGCCCGAAAGGGTCTC (((.(((....))).))) | -31.6 kcal/mol | 67.4 °C |
| GGGGTTGAAAAACCCC ((((((....)))))) | -34.5 kcal/mol | 66.7 °C |
